M4 antag – antagonists of human muscarinic M4 receptor (CHRM4); CHO-hM4 cells, ACh EC80, Fluo-8 calcium fluorescence; AID 624125; P08173; inhibition, % at 3 µM; 360,000 compounds, 0.73% hits;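 active = inhibition above its plate's cutoff, the mean inhibition of sample wells plus 3 SD, cut at about 27% in these data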;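 note: 0% = acetylcholine EC80 with DMSO and 100% = DMSO without agonist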
Target sequence (P08173 whole entry, looked up): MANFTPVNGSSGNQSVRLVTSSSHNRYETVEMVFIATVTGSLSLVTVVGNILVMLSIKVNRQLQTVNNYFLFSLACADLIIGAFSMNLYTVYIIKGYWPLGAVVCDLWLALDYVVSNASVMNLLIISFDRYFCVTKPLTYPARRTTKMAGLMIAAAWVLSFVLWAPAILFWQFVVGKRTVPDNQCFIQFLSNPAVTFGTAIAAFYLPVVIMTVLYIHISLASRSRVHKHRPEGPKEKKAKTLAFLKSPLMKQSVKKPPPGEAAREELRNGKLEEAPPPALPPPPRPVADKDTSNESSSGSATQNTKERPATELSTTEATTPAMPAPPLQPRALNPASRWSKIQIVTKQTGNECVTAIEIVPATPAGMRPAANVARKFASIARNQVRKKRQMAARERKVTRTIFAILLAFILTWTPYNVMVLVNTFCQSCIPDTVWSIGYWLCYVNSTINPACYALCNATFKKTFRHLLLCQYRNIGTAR
CHRM4 PAM – positive allosteric modulators of human muscarinic M4 receptor. P08173. CHO-K1 hM4/Gqi5, Fluo-8 calcium fluorescence, ACh EC20; 0% = ACh EC20, 100% = maximal ACh. activation, % at 3 µM. 360,000 compounds, 0.4% hits;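 active = activation above its plate's cutoff, the mean activation of sample wells plus 3 SD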
CHRM5 antagonist – blocks acetylcholine activation of human M5 receptor; CHO-hM5 cells, Fluo-8 calcium fluorescence, ACh EC80; inhibition, % at 3 µM; 360,000 compounds, 0.59% hits; P08912;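 active = inhibition above a per-plate cutoff, the mean of that plate's test compounds plus 3 SD, cut at about 27% in these data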;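 note: 0% = acetylcholine EC80 with DMSO and 100% = DMSO without agonist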
CHRM4 agonist – agonists of human muscarinic M4 receptor (CHRM4); P08173; CHO-K1 hM4/Gqi5, Fluo-8 calcium fluorescence; vehicle 0%, full acetylcholine response 100%; activation, % at 3 µM; 360,000 compounds, 0.14% hits;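 active = activation above the run mean over all test wells plus 3 SD, cut at about 32% in these data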;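 note: peak over basal fluorescence ratio per well then scaled between controls; 0% = DMSO wells and 100% = acetylcholine at EC100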
CHRM5 PAM – CHRM5 positive allosteric modulation | activation, % at 3 µM | P08912 | 360,000 compounds, 0.3% hits | CHO-K1 hM5, Fluo-8 calcium, ACh EC20 PAM; 0% = ACh EC20, 100% = ACh EC100;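 active = activation above the run cutoff, the mean activation of all test compounds plus 3 SD, cut at about 18% in these data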
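system = human M5 receptor in CHO-K1 cells | compound = one concentration, 3 µM final (nominal) | schedule = Post-acetylcholine fluorescence recording 140 s | signal = Fluo-8 calcium dye fluorescence, kinetic read | benchmarks = low control EC20 acetylcholine (0%), high control EC100 acetylcholine (100%) | repeats = singlicate, one well per test compound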
M5 ag – CHRM5 agonism in calcium assay; P08912; CHO-K1 hM5 cells, Fluo-8 calcium fluorescence; 0% DMSO wells, 100% maximal acetylcholine response; activation, % at 3 µM; 360,000 compounds, 0.19% hits; AID 624037;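 active = activation above the run's mean over test compounds plus 3 SD, cut at about 23% in these data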;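 note: signal is peak over basal fluorescence ratio across the kinetic read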
Starred values were filed as active, the others as inactive. In the library only some 1.8% were active in any assay of this set; here they are far more common.

Screening Cc1ccc(NC(=O)c2oc3ccc(S(=O)(=O)N4CCOCC4)cc3c2C)c(C)c1 returned M4 antag -9, CHRM4 PAM 0, CHRM5 antagonist 8, CHRM4 agonist 4, CHRM5 PAM -1 and M5 ag 3.
Screening CCCC(NC(=O)C(C)N1CCN(S(=O)(=O)c2ccccc2)CC1)c1ccccc1 (centres undefined) returned M4 antag 3, CHRM4 PAM 3, CHRM5 antagonist -1, CHRM4 agonist 1, CHRM5 PAM 10 and M5 ag 0.
COc1ccc(CCC(C)N2CCC(CO)(Cc3ccccc3)CC2)cc1 (centres undefined) was read as M4 antag 33*, CHRM4 PAM -10, CHRM5 antagonist 3, CHRM4 agonist 4, CHRM5 PAM -5 and M5 ag -19.
Screening O=C(Nc1ccnn1C1CCN(Cc2ccc(CO)o2)CC1)c1ccccc1 returned M4 antag -6, CHRM4 PAM 6, CHRM5 antagonist -3, CHRM4 agonist 1, CHRM5 PAM 2 and M5 ag -4.
`O=C(c1ccc(Br)cc1)N1CCC2(CC1)NCCc1[nH]cnc12` gave M4 antag -9, CHRM4 PAM 5, CHRM5 antagonist -3, CHRM4 agonist 1, CHRM5 PAM 4 and M5 ag -1.
For Cc1cc(C)c2sc(NC(=O)C3=COCCO3)nc2c1 the results were M4 antag -9, CHRM4 PAM 22*, CHRM5 antagonist 2, CHRM4 agonist 3, CHRM5 PAM 0 and M5 ag -1.
For O=C1CCC2(CCCC2)c2ccccc21 the results were M4 antag -14, CHRM4 PAM 0, CHRM5 antagonist -6, CHRM4 agonist 0, CHRM5 PAM 0 and M5 ag 0.
For CCCCCNC(=O)C(c1cc2ccccc2o1)n1c(=O)c(-c2ccco2)nc2ccccc21 (centres undefined) the results were M4 antag -11, CHRM4 PAM 27*, CHRM5 antagonist -10, CHRM4 agonist 1, CHRM5 PAM 8 and M5 ag 0.
For Cc1c(CC(=O)NCCCCCC(=O)O)c(=O)oc2c(C)c3oc4c(c3cc12)CCCC4 the results were M4 antag -4, CHRM4 PAM 14*, CHRM5 antagonist -3, CHRM4 agonist 1, CHRM5 PAM 4 and M5 ag -4.
Screening COc1cc(/C=C(\C#N)c2nc3ccccc3o2)ccc1O returned M4 antag 20, CHRM4 PAM -23, CHRM5 antagonist 46*, CHRM4 agonist 30, CHRM5 PAM -24 and M5 ag 53*.
Cn1nccc1C(=O)Nc1cccc(S(=O)(=O)N2CCOCC2)c1 was read as M4 antag 8, CHRM4 PAM 22*, CHRM5 antagonist -2, CHRM4 agonist 1, CHRM5 PAM 2 and M5 ag -1.
For COc1ccc(NC(=O)C2CCCN(S(C)(=O)=O)C2)c(OC)c1 (centres undefined) the results were M4 antag -18, CHRM4 PAM 1, CHRM5 antagonist -11, CHRM4 agonist 1, CHRM5 PAM 19* and M5 ag 9.
`CC(=O)Nc1c(O)nc(SCC(=O)Nc2ccc(C(C)=O)cc2)[nH]c1=O` gave M4 antag 3, CHRM4 PAM 0, CHRM5 antagonist 1, CHRM4 agonist 2, CHRM5 PAM 2 and M5 ag 4.
Screening COc1ccc(C)cc1S(=O)(=O)N(CC(=O)O)c1ccc(C)cc1 returned M4 antag 6, CHRM4 PAM 32*, CHRM5 antagonist -13, CHRM4 agonist 0, CHRM5 PAM 12 and M5 ag 3.
CCNC(=O)CCSc1nnc(-c2ccncc2)o1 was read as M4 antag 3, CHRM4 PAM 24*, CHRM5 antagonist 13, CHRM4 agonist 0, CHRM5 PAM 6 and M5 ag -1.
For O=C(Nc1ccc(F)cc1)C(c1ccncc1)N1CCN(C(=O)c2ccco2)CC1 (centres undefined) the results were M4 antag -4, CHRM4 PAM 15, CHRM5 antagonist -13, CHRM4 agonist 0, CHRM5 PAM 20* and M5 ag 1.
For CCN(CC)CCC(=O)N1c2ccccc2Sc2ccc(NC(=O)OC)cc21 the results were M4 antag -1, CHRM4 PAM -5, CHRM5 antagonist -8, CHRM4 agonist 1, CHRM5 PAM -20 and M5 ag -26.
Screening Nc1nc(Nc2ccccc2)nc(NCc2ccccc2)c1[N+](=O)[O-] returned M4 antag -4, CHRM4 PAM -22, CHRM5 antagonist 5, CHRM4 agonist -1, CHRM5 PAM 3 and M5 ag -5.
COc1cccc(C(C(=O)NC2CCCC2)N(C(=O)c2ccco2)C2CC2)c1OC (centres undefined) was read as M4 antag 8, CHRM4 PAM 1, CHRM5 antagonist 0, CHRM4 agonist 1, CHRM5 PAM -3 and M5 ag -3.
COc1ccc(NC(=O)Nc2nnc([C@H]3C[C@H](O)[C@@H](CO)O3)s2)cc1 was read as M4 antag -9, CHRM4 PAM 2, CHRM5 antagonist -1, CHRM4 agonist 1, CHRM5 PAM -3 and M5 ag 1.
For O=C(N/N=C/c1c(Nc2cccc(C(F)(F)F)c2)nc2ccccn2c1=O)c1ccccc1[N+](=O)[O-] the results were M4 antag -9, CHRM4 PAM 1, CHRM5 antagonist -4, CHRM4 agonist 0, CHRM5 PAM 3 and M5 ag 3.
`O=C(NNc1ccccc1C(F)(F)F)c1sccc1Br` gave M4 antag 2, CHRM4 PAM -10, CHRM5 antagonist -3, CHRM4 agonist 0, CHRM5 PAM 4 and M5 ag -3.
CC(=O)N1c2ccc(S(=O)(=O)N(C)CC(=O)NCc3ccc(C)cc3)cc2CC1C (centres undefined) was read as M4 antag -15, CHRM4 PAM 6, CHRM5 antagonist 6, CHRM4 agonist 0, CHRM5 PAM 0 and M5 ag -2.
Cc1ccc(N2CC(O)(c3cccs3)[N+]3=C2CCCC3)cc1 (centres undefined) was read as M4 antag 40*, CHRM4 PAM -27, CHRM5 antagonist 42*, CHRM4 agonist 1, CHRM5 PAM -31 and M5 ag -15.
Screening CCOC(=O)Cn1c(=O)oc2cc(S(=O)(=O)Nc3ccc(F)cc3)ccc21 returned M4 antag -14, CHRM4 PAM 0, CHRM5 antagonist 14, CHRM4 agonist 24, CHRM5 PAM -16 and M5 ag 28*.
For Cc1cccc(NC(=O)COc2ccc(-c3nn(C)c(=O)c4ccccc34)cc2)c1 the results were M4 antag 0, CHRM4 PAM -10, CHRM5 antagonist 9, CHRM4 agonist 15, CHRM5 PAM -7 and M5 ag -3.

Screens (PubChem BioAssay)
